Converted amounts (≈) assume the structure as drawn. Where a name gives a salt, the structure may show the parent alone.
Assays:
[1] = test system: Mycobacterium tuberculosis; assay: Antibacterial activity against Mycobacterium tuberculosis H37Rv after 7 days by resazurin microplate assay; format: functional; details: 168 h
[2] = Selectivity index, ratio of CC50 for human HepG2 cells to MIC for Mycobacterium tuberculosis H37Rv; format: toxicity, cell-based; details: read-out: Selectivity Index
Method in brief: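 Index equals HepG2 CC50 (SRB assay, 10 to 80 µg/mL) divided by the REMA MIC against M. tuberculosis H37Rv (50 to 0.1 µg/mL).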

[3] = Cytotoxicity against human HepG2 cells after 48 hrs by SRB assay; format: cell-based
[4] = Metabolic stability in rat liver microsomes assessed as compound remaining at 10 uM after 60 mins by HPLC analysis; format: ADME; details: read-out: Stability
Method in brief: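 Compound was incubated with rat liver microsomes and its disappearance followed over 60 minutes. Diazepam was the internal standard. The drug-to-internal-standard ratio was calculated at each time point to gauge how much compound remained.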

[5] = test system: Mycobacterium tuberculosis; assay: Antibacterial activity against Mycobacterium tuberculosis; format: functional

SMILES | MIC [1] | selectivity ratio [2] | CC50 at 48 h [3] | remaining at 1 h, 10 µM [4] | MIC [5]
COc1nc2ccccc2cc1/C=C/c1noc(-c2ccccc2Br)n1 | 16.8 µM (≈ 6.86 µg/mL) | > 11.6 | > 195 µM |  | 
COc1nc2ccccc2cc1/C=C/c1noc(-c2ccc(Br)cc2)n1 | 9.19 µM (≈ 3.75 µg/mL) | > 21.2 | > 195 µM |  | 
COc1nc2ccccc2cc1/C=C/c1noc(COc2ccccc2)n1 | 0.67 µM (≈ 0.241 µg/mL) | > 330 | > 220 µM |  | 
COc1nc2ccccc2cc1/C=C/c1noc(-c2ccccc2C)n1 | 72.8 µM (≈ 25 µg/mL) | > 3.16 | > 230 µM |  | 
COc1nc2ccccc2cc1/C=C/c1noc(-c2ccc(F)cc2)n1 | 5.61 µM (≈ 1.95 µg/mL) | > 41 | > 230 µM |  | 
COc1ccc(-c2nc(/C=C/c3cc4ccccc4nc3OC)no2)cc1 | > 140 µM | > 1.57 | > 220 µM |  | 
COc1nc2ccccc2cc1/C=C/c1noc(-c2ccco2)n1 | 27.4 µM (≈ 8.75 µg/mL) | > 9.12 | > 250 µM |  | 
COc1ccc(Cc2nc(/C=C/c3cc4ccccc4nc3OC)no2)cc1 | 0.4 µM (≈ 0.149 µg/mL) | > 535 | > 215 µM |  | 
COc1nc2ccccc2cc1/C=C/c1noc(-c2cccnc2)n1 | > 150 µM | > 1.6 | > 240 µM |  | 
COc1nc2ccccc2cc1/C=C/c1noc(C)n1 | 1.05 µM (≈ 0.281 µg/mL) | > 285 | > 300 µM |  | 
COc1nc2ccccc2cc1/C=C/c1noc(-c2cccc(C)c2)n1 | 110 µM (≈ 37.8 µg/mL) | > 2.09 | > 230 µM |  | 
COc1nc2ccccc2cc1/C=C/c1noc(-c2ccc(C)cc2)n1 | 40 µM (≈ 13.7 µg/mL) | > 5.75 | > 230 µM |  | 
COc1nc2ccccc2cc1/C=C/c1noc(-c2cccc(Cl)c2)n1 | > 110 µM | > 2 | > 220 µM |  | 
COc1nc2ccccc2cc1/C=C/c1noc(-c2ccccc2)n1 | 12.3 µM (≈ 4.05 µg/mL) | > 19.5 | > 240 µM |  | 
COc1cccc(-c2nc(/C=C/c3cc4ccccc4nc3OC)no2)c1 | 105 µM (≈ 37.7 µg/mL) | > 2.1 | > 220 µM |  | 
COc1ccccc1-c1nc(/C=C/c2cc3ccccc3nc2OC)no1 | 6.96 µM (≈ 2.5 µg/mL) | > 31.6 | > 220 µM |  | 
COc1nc2ccccc2cc1/C=C/c1noc(/C=C/c2ccccc2)n1 | 6.33 µM (≈ 2.25 µg/mL) | > 35.5 | > 225 µM |  | 
COCc1nc(/C=C/c2cc3ccccc3nc2OC)no1 | 0.44 µM (≈ 0.131 µg/mL) | > 610 | > 270 µM | 99% | 
COc1nc2ccccc2cc1/C=C/c1noc(Cc2ccccc2)n1 | 0.44 µM (≈ 0.151 µg/mL) | > 520 | > 230 µM |  | 
COc1nc2ccc(Br)cc2cc1[C@@H](c1ccccc1)[C@@](O)(CCN(C)C)c1cccc2ccccc12 [BEDAQUILINE] |  |  |  |  | 0.1 µM (≈ 0.0556 µg/mL)
COc1cccc2c1C(=O)c1c(O)c3c(c(O)c1C2=O)C[C@@](O)(C(=O)CO)C[C@@H]3O[C@H]1C[C@H](N)[C@H](O)[C@H](C)O1 [DOXORUBICIN HYDROCHLORIDE] |  |  | 127 µM |  | 
NNC(=O)c1ccncc1 [ISONIAZID] | 0.73 µM (≈ 0.1 µg/mL) |  |  |  | 
